# Source: paper PMC8585696 (Immunity, 2021)
# B1: Dkk-1: recombinant mouse Dkk-1 (5897-DK-010, R&D systems), Wnt pathway antagonist (protein, UniProt O54908 32-272, looked up)
# Dickkopf-related protein 1: TLNSVLINSNAIKNLPPPLGGAGGQPGSAVSVAPGVLYEGGNKYQTLDNYQPYPCAEDEECGSDEYCSSPSRGAAGVGGVQICLACRKRRKRCMRHAMCCPGNYCKNGICMPSDHSHFPRGEIEESIIENLGNDHNAAAGDGYPRRTTLTSKIYHTKGQEGSVCLRSSDCAAGLCCARHFWSKICKPVLKEGQVCTKHKRKGSHGLEIFQRCYCGEGLACRIQKDHHQASNSSRLHTCQRH
# Experiments:
# GP1bα [1] = details: through the A1 domain; ref Azuma et al., 1991; cited from earlier work
# Dkk-1 = details: ref Chae et al., 2016; cited from earlier work
# C. albicans = test: lung fungal burden; type: in vivo
# Method in brief: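 Whole-lung C. albicans CFU was counted in C57BL/6 mice 24 h after the last of 8 intranasal challenges (1 × 10^5 viable cells in saline, every other day). Dkk-1 inhibitor or recombinant mouse Dkk-1 (5 μg/kg) was given i.p. together with each challenge.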
# C57BL/6 mice [2] = test: BALF inflammatory cell counts; type: in vivo, mouse; details: C. albicans intranasal, inhibitor 10 or 20 μg/kg i.p., Figure 2I
# C57BL/6 mice [3] = test: cytokines from lung by ELISA; type: in vivo, mouse
# Method in brief: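 C57BL/6 mice received 1 × 10^5 viable C. albicans intranasally every other day for 8 challenges. Fungal cells were thawed (>95% viable), washed and suspended in normal saline. Dkk-1 inhibitor (10 or 20 μg/kg) or recombinant mouse Dkk-1 (5 μg/kg) was given i.p. at each challenge. Lungs were taken 24 h after the last challenge, and cytokines in lung homogenate supernatants were measured by ELISA (TMB, 450 nm).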
# [4] = tested on: human platelets (platelet-rich plasma); test: platelet aggregation assay; type: cell-based; details: collagen 2.5 μg/mL or increasing candidalysin, 5 min, Figure S4G
# GP1bα [5] = test: GP1bα pulldown from human platelet lysates; type: binding; details: 60 μg biotinylated bait, 1 h, 4°C, western blot; Figure 4E
# C57BL/6 mice [6] = test: airway hyperresponsiveness; type: in vivo, mouse; details: ece1Δ/Δ C. albicans intranasal; Dkk-1 5 μg/kg i.p.; Figure 3B
# C57BL/6 mice [7] = test: allergic airway disease overall; type: in vivo, mouse; details: intraperitoneal route, no fungus; data not shown
# [8] = tested on: GATA3^+ Th2 and RORγt^+ Th17 cells; test: lung T cell quantitation by flow cytometry; type: in vivo, mouse; details: ece1Δ/Δ C. albicans intranasal; Dkk-1 5 μg/kg i.p.; Figures 3F, 3G
# Method in brief: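 Mice were challenged with C. albicans (1 × 10^5 viable cells) intranasally every other day ×8, with recombinant mouse Dkk-1 (5 μg/kg i.p.) at each challenge, and analyzed 24 h after the final challenge. Erythrocytes in total lung cells were lysed with ACK. Cells were stained for live/dead, CD45, CD3 and CD4, split into 3 groups, fixed and permeabilized, then stained for T-bet, GATA3 or RORγt. Results are given as percentages and absolute counts.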
molecule,measurement,setting,value
"VWF A1A2A3 tridomain: recombinant human VWF A1, A2, A3 domains (Q1238-G1874) expressed in HEK293",binding of VWF fragment to GP1bα,GP1bα [1],binds GP1bα through the A1 domain
NCC1CCN(c2nccc(-c3ccc4ccccc4c3)n2)CC1 [WAY 262611],block of Dkk-1 in vivo,Dkk-1,previously shown to block this peptide in vivo
same,lung fungal burden under Dkk-1 inhibitor,"C. albicans; C. albicans intranasal, inhibitor i.p., Figure 2N",markedly elevated lung fungal burdens
same,BALF eosinophilia under Dkk-1 inhibitor,C57BL/6 mice [2],most notably reducing BALF eosinophilia
same,BALF inflammatory cell recruitment under Dkk-1 inhibitor,C57BL/6 mice [2]; dose-dependent,progressively reduced
same,secretion of IL-17 from whole lung under Dkk-1 inhibitor,"C57BL/6 mice [3]; C. albicans intranasal, inhibitor 10 or 20 μg/kg i.p., Figure 2J",inhibited secretion of IL-17
same,"secretion of IL-1β, IL-6 and TNF under Dkk-1 inhibitor","C57BL/6 mice [3]; C. albicans intranasal, inhibitor 10 or 20 μg/kg i.p., Figure 2K",not significantly affected
collagen,platelet aggregation in vitro,[4],in marked contrast to the activating GPIIb/IIIa ligand collagen
IFKIIISKIQIVMGLNGIPIKVAGSQNIGMI [scrambled control (SC) peptide],association with GP1bα from human platelet lysates,GP1bα [5],but not its scrambled control peptide
B1,fungal lung burden with exogenous Dkk-1,"C. albicans; ece1Δ/Δ C. albicans intranasal, Dkk-1 5 μg/kg i.p., Figure 3H",significantly reduced
same,airway hyperresponsiveness with exogenous Dkk-1,C57BL/6 mice [6],significantly enhanced airway hyperresponsiveness
same,"indices of allergic airway disease, Dkk-1 alone",C57BL/6 mice [7],no effect on any index of allergic airway disease
same,recruitment to lung of GATA3^+ Th2 and RORγt^+ Th17 cells with exogenous Dkk-1,[8],markedly increase recruitment to lung
same,"secretion of lung Th2 cytokines, especially IL-4, and IL-17 with exogenous Dkk-1","C57BL/6 mice [3]; ece1Δ/Δ C. albicans intranasal, Dkk-1 5 μg/kg i.p., Figure 3D",markedly enhanced
same,secretion of innate pro-inflammatory cytokines with exogenous Dkk-1,"C57BL/6 mice [3]; ece1Δ/Δ C. albicans intranasal, Dkk-1 5 μg/kg i.p., Figure 3E",did not influence the secretion of innate pro-inflammatory cytokines
